Bioassay records (PubChem BioAssay)
Shown are actives, neighbours in structure and some others; about 1.9% of the full set was active somewhere.
HGIII-sPLA2 inh: Inhibits HGIII-sPLA2 liposome hydrolysis, primary screen. Q9NZ20. QFRET BODIPY PC-A2 liposome hydrolysis, fluorescence. inhibition, % at 12.2 µM. 0.56% of 370,000 active. AID 743126;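 active = inhibition above mean plus 3 SD of compounds lying within the high and low control bounds, cut at about 19% in these data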
ASAP1 GAP inh: ASAP1 ArfGAP inhibition. Q9ULH1. ASAP1-stimulated ARF1 GTP hydrolysis, GDP FP detection. inhibition, % at 16.5 µM. 0.19% of 360,000 active. AID 624377; in the data active = inhibition above about 25%
PLC-gamma1 inh: blocks human PLC-gamma1 enzyme activity; P19174; purified PLC-gamma1, fluorogenic substrate, fluorescence; inhibition, % at 12.2 µM; 0.84% of 370,000 active; AID 720700
ARFGAP1 inhibitor: rat ARFGAP1 inhibition | AID 651572 | inhibition, % at 16.5 µM | 0.26% of 360,000 active | Q62848 | Arfgap1-stimulated ARF1 GTP hydrolysis, GDP FP detection;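 active = inhibition above a per-plate limit, mean inhibition of low control wells plus 3 SD, cut at about 25% in these data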
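Material: rat Arfgap1 GAP domain (His6, aa 1-136), purified enzyme. Also added: human ARF1(Δ1-17)-GTP substrate. Compound dosing: 16.5 µM single point, 1.26% DMSO. Timing: enzyme reaction 120 min at 25 °C after 20 min preincubation. Signal: GDP detection by fluorescence polarization. Read-out basis: percent inhibition of GAP-stimulated GDP formation, scaled between DMSO and no-Arfgap1 medians.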
PLC-beta3 inh: inhibitors of human phospholipase C beta3 | Q01970 | Purified PLC-beta3, fluorogenic substrate, fluorescence | inhibition, % at 12.2 µM | 0.18% of 370,000 active; in the data active = inhibition above about 11%
PLCgamma1 ctr: PLC-gamma1 inhibition, counter-screen for PLC-beta3 hits | shares compounds with PLC-gamma1 inh | inhibition, % at 12.3 µM | 3.1% of 3,300 active | purified PLC-gamma1, fluorogenic substrate, fluorescence
PLCb3 confirm: confirmation of human PLC-beta3 inhibitors; shares compounds with PLC-gamma1 inh; purified PLC-beta3, fluorogenic substrate fluorescence; inhibition, % at 12.3 µM; 1% of 3,300 active; AID 743261; in the data active = inhibition above about 11%
Of the large screens only hits and unclear results are named; the others gave an inactive call (follow-up assays come after a bar, where shown). Rule as the data show it, unless noted: active = inhibition above about 9.5%; inactive = the rest.

CC(C)(C)OC(=O)C[C@H]1C/C=C\C[C@H](CC(=O)N[C@H](CO)Cc2ccccc2)C(=O)N[C@@H](Cc2ccccc2)COC1=O	PLC-gamma1 inh 13.7, PLC-beta3 inh 12.9 | PLCgamma1 ctr inactive | PLCb3 confirm inactive
CC(CC(=O)Nc1ccc(Br)cc1F)S(=O)(=O)c1ccc2c(c1)NC(=O)CO2 (stereo not given)	PLC-gamma1 inh 12 | PLCgamma1 ctr inactive | PLCb3 confirm inactive
CC(=O)Nc1ccc(-c2csc(Nc3ncccn3)n2)cc1	PLC-gamma1 inh 9.9 | PLCgamma1 ctr inactive | PLCb3 confirm inactive
CC(C)(C)OC(=O)C[C@@H]1C/C=C\C[C@@H](CC(=O)N(CCO)Cc2ccccc2)C(=O)NCCOC1=O	none
CC(O)CNCCCOc1ccc(Cl)cc1C(C)(C)C (stereo not given)	PLC-gamma1 inh 12.4 | PLCgamma1 ctr inactive | PLCb3 confirm inactive
Nc1nnc(SCC(=O)Nc2cccnc2Cl)s1	none
O=C(CC1SC(=Nc2ccccc2)N(CCc2ccccn2)C1=O)Nc1ccc(F)cc1 (stereo not given)	PLC-gamma1 inh 9.8 | PLCgamma1 ctr inactive | PLCb3 confirm inactive
COC(=O)[C@]12C[C@H](CC(=O)N3CCCCC3)C(=O)N(CCC3=CCCCC3)C1=C[C@H](C(C)C)O[C@@H]2C1CC1	none (no result: ASAP1 GAP inh, ARFGAP1 inhibitor)
O=C(NCc1cccs1)C1CCCN1C(=O)NC1CCCCC1 (stereo not given)	none
N#Cc1ccc(C23CC4(C2)[C@H](CN(Cc2ccc(-c5ccccc5)cc2)[C@@H]4c2ccccc2)C3c2ccc(C(F)(F)F)cc2)cc1 (stereo not given in full)	PLC-beta3 inh 11 | PLCgamma1 ctr inactive | PLCb3 confirm inactive
COC(CNC(=O)[C@H](Cc1ccccc1)NC1(C(=O)NC2CCCCC2)CCCC1)OC	PLC-gamma1 inh 9.8 (no result: ASAP1 GAP inh, ARFGAP1 inhibitor) | PLCgamma1 ctr inactive | PLCb3 confirm inactive
COc1cccc(Nc2cc(N3CCOCC3)c3nonc3c2[N+](=O)[O-])c1	PLC-gamma1 inh 10.1 | PLCgamma1 ctr inactive | PLCb3 confirm inactive
O=C(O)c1ccc([N+](=O)[O-])cc1	PLC-gamma1 inh 13.1 | PLCgamma1 ctr inactive | PLCb3 confirm inactive
O=C(O)C(C(=O)O)=C1C2CC3CC(C2)CC1C3	PLC-gamma1 inh 11 | PLCgamma1 ctr inactive | PLCb3 confirm inactive
c1nc(NCC2CCOC2)c2cc(-c3ccc4c(c3)OCO4)ccc2n1 (stereo not given)	none (no result: ASAP1 GAP inh, ARFGAP1 inhibitor)
N#Cc1ccccc1OCC(=O)NNC(=O)CCC1CCCC1	PLC-gamma1 inh 11.7 | PLCgamma1 ctr inactive | PLCb3 confirm inactive
Cc1ccc(-n2c(C)cc(/C=N/NC(=O)CC3(C)OCCO3)c2C)c(C)c1	none
OCC1OC(n2cnc3c(=S)nc[nH]c32)CC1O (stereo not given)	PLC-gamma1 inh 10 | PLCgamma1 ctr inactive | PLCb3 confirm inactive
O=C(C[n+]1cccc(CNC(=O)c2ccc(OC(F)F)cc2)c1)Nc1cccc(C(F)(F)F)c1	PLC-beta3 inh 12 | PLCgamma1 ctr inactive | PLCb3 confirm inactive
O=C(C(=O)N1CCN(S(=O)(=O)c2cccc(C(F)(F)F)c2)CC1)c1cccc(C(F)(F)F)c1	none
CC1(C)OC(=O)C(=Cc2ccc(-c3ccc(Cl)c(C(=O)O)c3)o2)C(=O)O1	none
COC(=O)[C@H](CC(C)C)N(CCc1cn(Cc2ccccc2)nn1)S(=O)(=O)c1ccccc1Br	none (no result: ASAP1 GAP inh, ARFGAP1 inhibitor)
O=[N+]([O-])c1ccc2c(c1)-c1ccccc1C2=NO	none
O=C(O)c1ccccc1NS(=O)(=O)c1ccc(NNC(=S)Nc2ccc(OC(F)F)cc2)c([N+](=O)[O-])c1	PLC-gamma1 inh 14 | PLCgamma1 ctr 17 | PLCb3 confirm inactive
Nc1ccc(C(CC(=O)O)n2cccc2)cc1 (stereo not given)	PLC-gamma1 inh 26, PLC-beta3 inh 14 | PLCgamma1 ctr inactive | PLCb3 confirm inactive
CC(=O)Nc1cc(-c2ccc(N3CCN(C)CC3)cc2)cn2c(-c3ccc(F)c(Cl)c3)cnc12	none
O[C@H](COc1cccc(Cl)c1)CN1CCC(C(O)(c2ccccc2)c2ccccc2)CC1	none (no result: ASAP1 GAP inh, ARFGAP1 inhibitor)
CN(CCO)c1cccc2c1S(=O)(=O)N(Cc1cn(Cc3ccccc3C(F)(F)F)nn1)Cc1ccccc1O2	none (no result: ASAP1 GAP inh, ARFGAP1 inhibitor)
